# Test results as given in ChEMBL document CHEMBL1125911, “Synthesis and biological activity of new HMG-CoA reductase inhibitors. 3. Lactones of 6-phenoxy-3,5-dihydroxyhexanoic acids” (J Med Chem, 1991).
# Key:
# [1] = system: Canis familiaris; assay: Tested in vivo for hypocholesterolemic activity by measuring its ability to decrease serum LDL-cholesterol, after oral administration of 25 mg/kg per day for 14 days in male Beagle dogs.; format: functional, Canis lupus familiaris
# Method in brief: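 Male beagle dogs (n = 4) given neat compound in gelatine capsules daily at 3:00 p.m.; controls received empty capsules. After an overnight fast, venous blood was drawn at 8:00 a.m. Serum lipoproteins were separated by ultracentrifugation (densities 1.006/1.063/1.21). LDL-cholesterol reported as % change versus control.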
# [2] = biological target: T1, 3-hydroxy-3-methylglutaryl-coenzyme A reductase (Rattus norvegicus, UniProt P51639); assay: In vitro inhibition of HMG-CoA reductase in solubilized rat liver.
# T1 sequence (P51639 whole entry): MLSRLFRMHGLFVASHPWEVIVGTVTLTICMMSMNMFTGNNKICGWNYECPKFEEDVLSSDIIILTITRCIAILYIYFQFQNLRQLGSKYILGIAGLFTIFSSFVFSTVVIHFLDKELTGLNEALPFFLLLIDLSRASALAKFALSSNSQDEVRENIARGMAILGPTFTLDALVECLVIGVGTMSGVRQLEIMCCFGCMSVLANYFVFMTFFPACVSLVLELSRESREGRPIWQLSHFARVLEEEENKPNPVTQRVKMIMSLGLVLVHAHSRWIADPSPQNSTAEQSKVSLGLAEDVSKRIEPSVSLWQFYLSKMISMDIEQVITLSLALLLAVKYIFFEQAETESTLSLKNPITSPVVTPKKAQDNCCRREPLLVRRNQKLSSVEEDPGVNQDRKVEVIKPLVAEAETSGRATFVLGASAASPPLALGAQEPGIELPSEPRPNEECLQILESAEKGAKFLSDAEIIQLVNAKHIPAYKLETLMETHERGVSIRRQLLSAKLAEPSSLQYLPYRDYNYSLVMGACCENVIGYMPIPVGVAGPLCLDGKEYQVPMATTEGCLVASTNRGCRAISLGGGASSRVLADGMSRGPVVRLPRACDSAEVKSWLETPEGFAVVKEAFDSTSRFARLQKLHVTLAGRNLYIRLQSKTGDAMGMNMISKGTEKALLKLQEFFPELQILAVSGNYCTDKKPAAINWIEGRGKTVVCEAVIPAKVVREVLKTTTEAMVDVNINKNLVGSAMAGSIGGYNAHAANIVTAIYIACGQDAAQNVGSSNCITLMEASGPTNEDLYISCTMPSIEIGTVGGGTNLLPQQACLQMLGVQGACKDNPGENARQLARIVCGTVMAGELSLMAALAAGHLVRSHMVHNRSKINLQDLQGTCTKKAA
# [3] = biological target: T2, 3-hydroxy-3-methylglutaryl-coenzyme A reductase (Rattus norvegicus) (UniProt P51639); assay: (§1) Inhibition of HMG-CoA reductase compared to mevinolin.
# T2 sequence (whole entry): T1 sequence (P51639 whole entry)
# Method in brief: (§2)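 Solubilized, partially purified rat liver HMG-CoA reductase. IC50 from four or five inhibitor concentrations. Relative potency compared IC50 with mevinolin (set to 100), corrected for molecular weight.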
# [4] = biological target: T3, 3-hydroxy-3-methylglutaryl-coenzyme A reductase (Homo sapiens, UniProt P04035); assay: Inhibition of the incorporation of sodium [14C]acetate into cholesterol in HEP G2 cells.; format: functional, cell-based, HepG2
# T3 sequence (P04035 whole entry): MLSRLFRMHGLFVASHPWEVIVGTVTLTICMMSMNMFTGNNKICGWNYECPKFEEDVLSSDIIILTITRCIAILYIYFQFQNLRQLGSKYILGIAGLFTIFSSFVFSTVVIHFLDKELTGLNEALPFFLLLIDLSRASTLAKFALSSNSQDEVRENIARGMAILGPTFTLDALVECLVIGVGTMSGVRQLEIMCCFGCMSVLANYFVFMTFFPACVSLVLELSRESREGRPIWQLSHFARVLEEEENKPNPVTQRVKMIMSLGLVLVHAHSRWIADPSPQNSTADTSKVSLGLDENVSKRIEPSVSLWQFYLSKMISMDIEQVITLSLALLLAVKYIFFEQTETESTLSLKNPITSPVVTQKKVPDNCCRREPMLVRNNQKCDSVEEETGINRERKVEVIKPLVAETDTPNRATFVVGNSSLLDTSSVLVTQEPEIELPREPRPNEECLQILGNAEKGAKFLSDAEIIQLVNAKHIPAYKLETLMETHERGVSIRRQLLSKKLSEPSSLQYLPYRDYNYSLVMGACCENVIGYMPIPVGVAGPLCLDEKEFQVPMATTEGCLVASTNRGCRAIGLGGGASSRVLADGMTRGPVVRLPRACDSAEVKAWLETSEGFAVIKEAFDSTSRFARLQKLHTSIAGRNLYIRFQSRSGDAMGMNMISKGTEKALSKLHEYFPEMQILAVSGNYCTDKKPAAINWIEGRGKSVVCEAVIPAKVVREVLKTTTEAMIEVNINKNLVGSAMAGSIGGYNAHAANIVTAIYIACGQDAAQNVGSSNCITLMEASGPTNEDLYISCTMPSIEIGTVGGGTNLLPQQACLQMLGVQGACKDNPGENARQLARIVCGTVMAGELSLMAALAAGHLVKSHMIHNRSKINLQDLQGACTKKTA
# [5] = biological target: T4, 3-hydroxy-3-methylglutaryl-coenzyme A reductase (Homo sapiens) (UniProt P04035); assay: as §1; format: functional; method in brief: as §2
# T4 sequence (whole entry): T3 sequence (P04035 whole entry)
# [6] = species on record: Sus scrofa; assay: In vitro inhibition of Cu2+ catalyzed LDL oxidation; format: functional
# Method in brief: (§3)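 Porcine plasma LDL isolated by sequential ultracentrifugation (density 1.019-1.063 g/mL), dialysed against PBS pH 7.4, then diluted to 0.1 mg/mL protein. Preincubated 1 h at 37 °C under N2 with compound in ethanol. Oxidised with 5 μM Cu2+ for 2 h at 37 °C in air. Fluorescence read at ex 365/em 430 nm.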
# [7] = species on record: Sus scrofa; assay: Compound was tested for inhibition of Cu2+ catalyzed LDL oxidation and the potency relative to terbufucine was determined; format: functional; method in brief: as §3
# [8] = system: Oryctolagus cuniculus; assay: Tested in vivo for hypocholesterolemic activity by measuring its ability to decrease serum total cholesterol, after oral administration of 5 mg/kg body wt. per day in normolipidemic NZW rabbits; format: functional
# Method in brief: (§4)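 NZW rabbits (n = 5 or 6) dosed orally daily for 10 days. Serum total cholesterol reported as % change versus control. For 20 mg/kg, that dose was given on days 11-20 after 10 mg/kg, with the value read on day 20. Error given as SEM.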
# [9] = species on record: Rattus norvegicus; assay: In vitro inhibition of microsomal lipid peroxidation at 10e-5 M conc.; format: functional
# Method in brief: (§5)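 Rat liver microsomes in 50 mM Tris-HCl pH 7.4 with 100 mM KCl and 6.0 mM MgCl2, final protein 0.4 mg/mL. Peroxidation was started with ADP (2 mM)/FeCl3 (10 μM) plus an NADPH-regenerating system. Incubation 30 min at 37 °C with shaking. Thiobarbituric acid reactive substances were read at 535 nm.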
# [10] = species on record: Rattus norvegicus; assay: Compound was tested for inhibition of microsomal lipid peroxidation and the potency relative to terbufucine was determined; format: functional; method in brief: as §5
# [11] = system: Oryctolagus cuniculus; assay: Tested in vivo for hypocholesterolemic activity by measuring its ability to decrease serum total cholesterol, after oral administration of 10 mg/kg body wt. per day in normolipidemic NZW rabbits; format: functional; method in brief: as §4
# [12] = system: Rattus norvegicus; assay: In vivo inhibition of hepatic cholesterol de novo synthesis in rat after oral administration of 5 mg/kg dose; format: functional
# [13] = species on record: Rattus norvegicus; assay: Potency relative to mevinolin was determined with respect to IC50. […]; format: functional
# [14] = species on record: Rattus norvegicus; assay: In vitro inhibition of microsomal lipid peroxidation; format: functional; method in brief: as §5
# [15] = system: Oryctolagus cuniculus; assay: Tested in vivo for hypocholesterolemic activity by measuring its ability to decrease serum total cholesterol, after oral administration of 50 mg/kg body wt. per day in normolipidemic NZW rabbits; format: functional; method in brief: as §4
# [16] = species on record: Sus scrofa; assay: In vitro inhibition of Cu2+ catalyzed LDL oxidation at 10e-5 M conc.; format: functional; method in brief: as §3
# [17] = biological target: T1, 3-hydroxy-3-methylglutaryl-coenzyme A reductase; assay: In vitro inhibition of solubilized HMG-CoA reductase in rat liver.
# [18] = system: Oryctolagus cuniculus; assay: Tested in vivo for hypocholesterolemic activity by measuring its ability to decrease serum total cholesterol, after oral administration of 75 mg/kg body wt. per day in normolipidemic NZW rabbits; Very potent; format: functional, organism-based; set-up: dose 75 mg/kg, route oral
Compound,IC50 [4],Relative potency [5],IC50 [6],Relative potency [7],inhibition [9],Relative potency [10],Cholesterol [12],Relative potency [13],other results
CC(C)c1cc(-c2ccc(F)cc2)cc(-c2ccc(F)cc2)c1OCC(O)C[C@@H](O)CC(=O)[O-].[Na+] (some centres undefined),55 nM,90,–,–,–,–,–,–,Change [1]: 3%; IC50 [2]: 17 nM; Relative potency [3]: 43
CC(=O)[O-].CC(C)c1c(OC[C@@H](O)C[C@@H](O)CC(=O)[O-])c(C(C)C)c(C(C)C)c(O)c1-c1ccc(F)cc1.[Na+].[Na+],4.1 nM,1200,6 µM,2,< 10%,< 0.1,–,–,Change [8]: -12%
CC(C)c1cc(C(C)(C)C)cc(-c2ccc(F)cc2)c1OCC1C[C@@H](O)CC(=O)O1 (some centres undefined),–,–,–,–,–,–,95.7%,6,Change [11]: -15%
CC(=O)Oc1c(-c2ccc(F)cc2)c(C(C)C)c(O)c(C(C)C)c1C(C)C,–,–,0.15 µM,73,98%,4,–,–,IC50 [14]: 2800 nM
Cc1cc(C)c(OCC2C[C@@H](O)CC(=O)O2)c(C(c2ccc(F)cc2)c2ccc(F)cc2)c1 (some centres undefined),–,–,–,–,–,–,71.6%,33,Change [15]: -19%
CC(C)c1cc(Sc2ccc(F)cc2)cc(-c2ccc(F)cc2)c1OCC(O)C[C@@H](O)CC(=O)[O-].[Na+] (some centres undefined),0.5 nM,10000,> 10 µM,0.1,< 10%,< 0.1,–,–,IC50 [2]: 6 nM; inhibition at 10 µM [16]: 41%; Change [8]: -46%
O=C1C[C@H](O)CC(COc2c(Cl)cc(Cl)cc2C(c2ccc(F)cc2)c2ccc(F)cc2)O1 (some centres undefined),–,–,–,–,–,–,65.6%,40,–
CC(C)c1cc(-c2ccc(F)cc2)c(/C=C/[C@@H](O)C[C@@H](O)CC(=O)[O-])c(C(C)C)n1.[Na+],–,–,–,–,–,–,–,–,IC50 [17]: 3 nM; IC50 [18]: Very potent
O=C1C[C@H](O)CC(COc2c(Cl)cc(Cl)cc2CC2CCCCC2)O1 (some centres undefined),–,–,–,–,–,–,36.4%,74,Change [15]: -11%
